Experimental data from different studies.
Lines come from different studies, so protocols differ.
Target: 3-phosphoinositide-dependent protein kinase 1 (PDPK1, Homo sapiens, UniProt O15530)
Residues used in one study (O15530 1-556): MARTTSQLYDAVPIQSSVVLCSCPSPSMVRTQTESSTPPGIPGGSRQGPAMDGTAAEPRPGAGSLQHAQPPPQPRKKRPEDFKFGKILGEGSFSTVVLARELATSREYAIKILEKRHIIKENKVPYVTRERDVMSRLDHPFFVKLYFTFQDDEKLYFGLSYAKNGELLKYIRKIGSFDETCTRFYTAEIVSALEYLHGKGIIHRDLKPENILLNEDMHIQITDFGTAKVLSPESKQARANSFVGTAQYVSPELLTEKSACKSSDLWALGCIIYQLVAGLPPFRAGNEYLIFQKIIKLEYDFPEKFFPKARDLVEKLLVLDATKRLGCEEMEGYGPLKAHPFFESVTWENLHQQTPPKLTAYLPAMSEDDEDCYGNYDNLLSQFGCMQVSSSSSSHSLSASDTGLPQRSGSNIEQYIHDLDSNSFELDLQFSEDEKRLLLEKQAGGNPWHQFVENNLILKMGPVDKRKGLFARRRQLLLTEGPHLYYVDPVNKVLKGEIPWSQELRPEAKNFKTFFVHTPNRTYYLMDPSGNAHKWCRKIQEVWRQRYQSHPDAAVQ

| Structure (SMILES) | assay | setting | quantity | result |
| --- | --- | --- | --- | --- |
| CC(C)(C)c1nc(-c2cccc(NS(=O)(=O)c3c(F)cccc3F)c2F)c(-c2ccnc(N)n2)s1 | enzyme activity, inhibitor, radiometric | 1 µM | remaining activity | 94% |
| FC(F)c1nc2ccccc2n1-c1nc(N2CCOCC2)nc(N2CCOCC2)n1 | enzyme activity, inhibitor | 10 µM | remaining activity | 92% |
| Nc1nc(Nc2ccccc2)sc1C(=O)c1c(F)cccc1F | enzyme activity, inhibitor | 10 µM | remaining activity | 65% |
| CC(C)(C)c1nc2c3cc[nH]c(=O)c3c3cc(F)ccc3c2[nH]1 | cell-free assay | 0.5 µM | remaining signal | 27% |
| Oc1cccc(-c2nc(N3CCOCC3)c3oc4ncccc4c3n2)c1 | enzyme activity, inhibitor | 10 µM | remaining activity | 107% |
| CCCCN(CCCC)C(=O)CN1C[C@H](c2cc(OC)c3c(c2)OCO3)[C@@H](C(=O)O)[C@@H]1CC(C)(C)CCC | cell-free assay, competition with immobilised ligand | 1 µM | remaining binding | 100% |
| O=Nc1c(-c2c(O)[nH]c3ccccc23)[nH]c2ccccc12 | cell-free assay | 0.5 µM | remaining signal | 93% |
| Nc1nc(NC2CCCCC2)sc1C(=O)c1ccccc1 | enzyme activity, inhibitor | 10 µM | remaining activity | 106% |
| Cc1sc(C(=O)NC2COC2)cc1-n1cc(NC(=O)Nc2c(F)cccc2Cl)cn1 | enzyme activity, inhibitor | 10 µM | remaining activity | 99.2% |
| O=C(N[C@H]1CCCCC/C=C\C2C[C@@]2(C(=O)O)NC(=O)[C@@H]2C[C@@H](Oc3ccncc3)CN2C1=O)OC1CCCC1 (some centres unmarked) | binding, competition with immobilised ligand | 1 µM | remaining binding | 92% |
| N#CCCc1ccc2c(c1)-c1[nH]c3ccc([N+](=O)[O-])cc3c1CC(=O)N2 | cell-free assay | 0.5 µM | remaining signal | 79.8% |
| CNC(=O)c1cc(Oc2ccc(NC(=O)Nc3ccc(Cl)c(C(F)(F)F)c3)cc2)ccn1 | cell-free assay, competition with immobilised ligand | 0.1 µM | remaining binding | 100% |
| Cc1ccc(NC(=O)c2ccc(C)c(C(F)(F)F)c2)cc1C#Cc1nn(C2CCC(O)CC2)c2ncnc(N)c12 (centres unmarked) | cell-free assay | 10 µM | remaining signal | 113% |
| c1ccc(N2CCN(Cc3nc4ccccc4[nH]3)CC2)nc1 | binding, competition with immobilised ligand | 1 µM | remaining binding | 89% |
| Cc1ccc(C(=O)Nc2ccc(CN3CCN(C)CC3)c(C(F)(F)F)c2)cc1C#Cc1cnc2cccnn12 | enzyme activity, inhibitor | 23.5 nM | remaining activity | 94% |
| C[S+]([O-])c1ccc(-c2nc(-c3ccncc3)c(-c3ccc(F)cc3)[nH]2)cc1 (centres unmarked) | cell-free assay | 0.5 µM | remaining signal | 96.3% |
| O=C(O)[C@@H]1[C@@H](Cn2nnc3ccccc3c2=O)CC[C@H]1C(=O)c1ccc(OCCC2CCOCC2)cc1 | cell-free assay, competition with immobilised ligand | 1 µM | remaining binding | 80% |
| COc1cc(Nc2cnc(C#N)c(O[C@H](C)CN(C)C)n2)ncc1-c1cnn(C)c1 | enzyme activity, inhibitor, radiometric | 10 µM | remaining activity | 76% |
| CN(C)C1CCN(CC#Cc2nn(C3CCCC3)c3nc(NCc4ccccc4)ncc23)C1 (centres unmarked) | enzyme activity, inhibitor, FRET | 1 µM | inhibition | 4% |
| CC(=O)C1=C(C)N(c2cccc(C(F)(F)F)c2)C(=O)N[C@@H]1c1ccc(C#N)nc1 | cell-free assay, competition with immobilised ligand | 1 µM | remaining binding | 93.4% |
| O=C1Nc2ccc(Cl)cc2C1=Cc1cc(Cl)c(O)c(Cl)c1 | cell-free assay | 0.5 µM | remaining signal | 103% |
| Cc1ccc(C(=O)NCc2ccsc2)cc1C#Cc1cn(C(C)C)c2ncnc(N)c12 | enzyme activity, inhibitor | 1 µM | activity vs control | 98% |
| COc1cccc(CNC(=O)c2nc3scc(COCc4ccc(C(=O)O)cc4)c3c(=O)[nH]2)c1 | cell-free assay, competition with immobilised ligand | 1 µM | remaining binding | 87.8% |
| Cc1cc(NC(=O)c2cccc3cc(-c4cccc5[nH]nc(N)c45)ccc23)ccc1F | enzyme activity, inhibitor | 0.1 µM | activity vs control | 101% |
| O=C(Nc1cnn(-c2csc(C(=O)NC3COC3)c2)c1)Nc1c(F)cccc1Cl | enzyme activity, inhibitor | 5 µM | remaining activity | 99.6% |
| CNC(=O)Nc1ccc2c(c1)[C@@]1(CC2)OC(=O)N(CC(=O)N(Cc2ccc(F)cc2)[C@@H](C)C(F)(F)F)C1=O | cell-free assay, competition with immobilised ligand | 1 µM | remaining binding | 85% |
